Experimental data published in ChEMBL document CHEMBL2021781, “Dual targeting of histone deacetylase and topoisomerase II with novel bifunctional inhibitors” (J Med Chem, 2012).
Activity calls are given as the source filed them. The rule behind the calls is not given here.

Tests used:
[1] = molecular target: T1, Histone deacetylase (Homo sapiens) (UniProt Q13547+O15379+Q9UBN7+Q92769+Q9UQL6+Q8WUI4+Q9BY41+Q96DB2+P56524+Q9UKV0+Q969S8); conditions: DU-145, 0.5 to 1 uM
[2] = molecular target: T2, Protein deacetylase HDAC6 (Homo sapiens, UniProt Q9UBN7); assay: Inhibition of HDAC6 in human HeLa cell nuclear extract using Fluor de Lys as substrate after 15 mins by fluorometric analysis
T2 sequence (Q9UBN7 whole entry): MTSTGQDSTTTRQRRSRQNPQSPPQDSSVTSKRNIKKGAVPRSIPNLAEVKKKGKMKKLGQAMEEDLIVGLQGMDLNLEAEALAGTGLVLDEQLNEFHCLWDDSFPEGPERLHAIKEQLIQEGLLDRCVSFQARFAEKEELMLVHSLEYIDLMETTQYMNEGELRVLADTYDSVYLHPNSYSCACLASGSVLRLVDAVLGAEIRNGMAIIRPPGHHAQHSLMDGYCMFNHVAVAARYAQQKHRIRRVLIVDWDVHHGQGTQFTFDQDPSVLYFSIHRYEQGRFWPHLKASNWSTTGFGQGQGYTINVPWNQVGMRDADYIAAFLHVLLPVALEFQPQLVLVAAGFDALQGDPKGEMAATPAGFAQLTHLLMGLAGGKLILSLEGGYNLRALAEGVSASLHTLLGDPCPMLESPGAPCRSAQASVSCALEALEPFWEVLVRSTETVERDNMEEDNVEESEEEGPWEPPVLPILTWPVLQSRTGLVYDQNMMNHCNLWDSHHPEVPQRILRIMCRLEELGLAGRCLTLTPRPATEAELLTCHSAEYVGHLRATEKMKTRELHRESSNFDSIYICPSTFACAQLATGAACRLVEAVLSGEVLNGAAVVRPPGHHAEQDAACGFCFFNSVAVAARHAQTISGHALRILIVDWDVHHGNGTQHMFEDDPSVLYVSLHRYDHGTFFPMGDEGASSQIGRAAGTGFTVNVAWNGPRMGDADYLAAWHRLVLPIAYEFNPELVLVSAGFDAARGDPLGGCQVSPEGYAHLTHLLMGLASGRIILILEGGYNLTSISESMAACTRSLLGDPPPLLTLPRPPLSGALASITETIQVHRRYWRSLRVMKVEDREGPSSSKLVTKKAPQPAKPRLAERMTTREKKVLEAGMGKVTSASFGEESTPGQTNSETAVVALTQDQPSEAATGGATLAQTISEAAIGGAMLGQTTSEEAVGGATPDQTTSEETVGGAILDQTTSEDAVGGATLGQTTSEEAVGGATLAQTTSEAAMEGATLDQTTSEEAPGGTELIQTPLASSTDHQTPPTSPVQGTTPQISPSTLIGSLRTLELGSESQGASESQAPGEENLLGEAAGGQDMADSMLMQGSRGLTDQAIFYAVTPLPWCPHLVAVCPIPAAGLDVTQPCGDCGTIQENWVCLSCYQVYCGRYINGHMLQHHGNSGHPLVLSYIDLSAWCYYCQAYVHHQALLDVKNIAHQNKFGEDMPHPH

[3] = molecular target: T1, Histone deacetylase (Homo sapiens); assay: Inhibition of HDAC in human DU145 cells assessed as histone H4 acetylation after 24 hrs by Western blot analysis; format: cell-based; conditions: DU-145
Outline: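 DU-145 cells passaged 24 h before dosing, then exposed 24 h to compound in growth medium (final DMSO 0.1%); controls received 0.1% DMSO. Lysed in RIPA with protease inhibitors at 4°C, cleared at 14,000 × g. Protein quantified against BSA, boiled, transferred to nitrocellulose. Probed for acetyl-H3, acetyl-H4 and p21waf1 with actin loading control; read by near-infrared scanning at 700/800 nm.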

DU-145 = assay: Antiproliferative activity against human DU145 cells after 72 hrs by MTS assay; format: functional, cell-based; conditions: DU-145, 72 h
Outline: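 DU-145 cells passaged 24 h before dosing and exposed 72 h; compounds from 10 mM DMSO stocks; controls given media with 0.1% DMSO; 37°C, 5% CO2. Viability read by MTS assay, with Trypan Blue staining also used. IC50 from the average of two experiments, each run in triplicate.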

[4] = molecular target: T3, Protein deacetylase HDAC6 (Homo sapiens) (UniProt Q9UBN7); assay: Inhibition of HDAC6-mediated tubulin acetylation in human DU145 cells at 90 nM after 4 hrs by Western blot analysis; format: cell-based; conditions: DU-145
T3 sequence (whole entry): T2 sequence (Q9UBN7 whole entry)
Outline: (§1)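 DU-145 cells passaged 24 h before dosing, then treated 4 h, with no more than 0.1% DMSO including controls. Lysis in RIPA buffer with protease inhibitors, protein quantified against a BSA standard, SDS-PAGE and transfer. Blots probed with rabbit anti-tubulin and mouse anti-acetyl tubulin, read by near-infrared imaging at 700/800 nm.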

Histone deacetylase 8 = molecular target: T4, Histone deacetylase 8 (Homo sapiens, UniProt Q9BY41); assay: Inhibition of HDAC8 in human HeLa cell nuclear extract using Fluor de Lys as substrate after 15 mins by fluorometric analysis
T4 sequence (Q9BY41 whole entry): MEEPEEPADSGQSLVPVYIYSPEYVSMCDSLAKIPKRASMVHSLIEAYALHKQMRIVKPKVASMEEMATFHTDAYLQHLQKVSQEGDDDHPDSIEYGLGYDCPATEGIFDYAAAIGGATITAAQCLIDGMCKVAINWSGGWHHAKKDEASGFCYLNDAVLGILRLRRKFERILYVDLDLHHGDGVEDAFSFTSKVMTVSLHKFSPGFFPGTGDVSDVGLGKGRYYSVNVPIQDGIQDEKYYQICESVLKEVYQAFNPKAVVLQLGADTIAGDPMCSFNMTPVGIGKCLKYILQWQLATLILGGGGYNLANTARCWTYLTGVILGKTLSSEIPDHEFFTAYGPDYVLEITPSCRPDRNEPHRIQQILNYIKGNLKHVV

[5] = molecular target: T1, Histone deacetylase (Homo sapiens); assay: Inhibition of HDAC in human DU145 cells assessed as upregulation of p21 expression at 5 times IC50 concentration after 4 hrs by Western blot analysis relative to control; format: cell-based; conditions: DU-145
Outline: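 Lysed in RIPA with protease inhibitors, cleared 14,000 RPM at 4°C. Immunoblotted, probing acetylated versus total tubulin; p21 also checked. Near-infrared detection at 700/800 nm.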

[6] = molecular target: T3, Protein deacetylase HDAC6 (Homo sapiens); assay: Inhibition of HDAC6-mediated tubulin acetylation in human DU145 cells at 130 nM after 4 hrs by Western blot analysis; format: cell-based; conditions: DU-145
Outline: as §1

[7] = Drug uptake in human DU145 cell perinuclear region at 1 uM after 4 hrs by confocal microscopic analysis; format: ADME, cell-based; conditions: du-145, 4 h
Outline: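 Cells plated on glass coverslips 24 h ahead, then given fresh media with compound at 1 μM for 4 h. After a PBS wash, coverslips were mounted and intracellular distribution imaged by confocal microscopy, excitation 488 nm. Done in DU-145 cells, with A549 lung tumor cells also examined.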

[8] = molecular target: T1, Histone deacetylase (Homo sapiens); conditions: DU-145, 0.5 to 1 uM; remark: listed apart in the source

COc1cccc2c1C(=O)c1c(O)c3c(c(O)c1C2=O)C[C@@](O)(C(C)=O)C[C@@H]3O[C@H]1C[C@H](NCc2ccc(NC(=O)CCCCCCC(=O)NO)cc2)[C@H](O)[C@H](C)O1
inhibition [1]: inactive
IC50 [2]: 20 nM
inhibition [3]: Dose-dependent effect
IC50 (DU-145): 130 nM
inhibition [4]: Active
IC50 (Histone deacetylase 8): 220 nM
Activity [5]: inactive
inhibition [6]: Active
Drug uptake [7]: Active
inhibition [8]: Active
